According to ChEMBL document CHEMBL1132620, “Piperazine imidazo[1,5-a]quinoxaline ureas as high-affinity GABAA ligands of dual functionality” (J Med Chem, 1999):
Activity calls are given as the source filed them. No cut-off for these calls is given here.

What was measured:
[1] = Half-life after iv dose of 4.97 mg/kg in rats; assay type: ADME, organism-based; parameters: dose 4.97 mg/kg, route intravenous; details: rat, in vivo
Rattus norvegicus [2] = experiment: In vivo efficacy evaluated for ability to antagonize metrazole induced clonic convulsions in rat after ip injection; assay type: functional
Mus musculus [3] = experiment: In vivo efficacy is evaluated by percent control of cerebellar GMP levels in (drug+stress) treated mice/mice under stress; assay type: functional; parameters: concentration or dose not given beside the values
Summary of the method: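 Male CF-1 mice given drug orally in vehicle 122 before electric footshock stress, controls given vehicle (1 mL/100 g); killed 30 min after treatment; cerebellum homogenized in 1% perchloric acid, iced 30 min, boiled 5 min, spun 17000g 20 min; supernatant cGMP by radioimmunoassay, expressed as % of stress control.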

Rattus norvegicus [4] = experiment: Mean number of shocks produced by the compound in rats at a dose of 3 mg/kg was determined by vogel's punished licking assay; assay type: functional
Summary of the method: (§1)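 Vogel punished licking test in rats; number of shocks accepted recorded per dose group (n 6–10); each dose compared with the 0 mg/kg group of the same experiment by Wilcoxon rank sum test.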

[5] = Oral bioavailability at a dose of 5.03 mg/kg in rats; assay type: ADME, organism-based; details: rat, in vivo
[6] = half-life after po dose of 5.03 mg/kg in rats; assay type: ADME, organism-based; parameters: dose 5.03 mg/kg, route oral; details: rat, in vivo
Mus musculus [7] = experiment: In vivo acute electroshock physical dependence activity in mice; Not active.; assay type: functional, organism-based
[8] = Total plasma clearance was determined for the compound after iv dose of 4.97 mg/kg in rats; assay type: ADME, organism-based; parameters: dose 4.97 mg/kg, route intravenous; details: rat, read-out: Clp (converted)
Mus musculus [9] = organism: Mus musculus; experiment: Ability to antagonize the muscle relaxation effect in mice caused by a benzodiazepine full agonist, triazolam.; assay type: functional
Summary of the method: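 Muscle relaxation induced by triazolam; test compound and triazolam given separately, traction scored 30 min after dosing; ED50 for blocking the relaxant effect.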

Rattus norvegicus [10] = experiment: Mean number of shocks produced by the compound in rats at a dose of 10 mg/kg was determined by vogel's punished licking assay; assay type: functional; summary of the method: as §1
[11] = molecular target: T1, GABA-A receptor; alpha-1/beta-2/gamma-2 (Homo sapiens) (UniProt P14867+P47870+P18507); experiment: (§2) In vitro GABA-mediated chloride current in A293 cells expressing GABA-A benzodiazepine receptor alpha-1-beta-2-gamma-2 subunits at 5 uM; assay type: functional, cell-based; details: HEK293
[12] = molecular target: T2, GABA-A receptor; anion channel (Rattus norvegicus) (UniProt O09028+P15431+P18506+P18508+P19969+P20236+P23574+P23576+P28471+P28473+P30191+P62813+P63079+P63138+Q91ZM7+Q9ES14); experiment: Shift in [35S]TBPS binding to GABA-A Benzodiazepine receptor of rat brain membrane
[13] = Area under curve was determined for the compound after po dose of 5.03 mg/kg in rats; assay type: ADME, organism-based; parameters: dose 5.03 mg/kg, route oral; details: rat, in vivo
[14] = molecular target: T2, GABA-A receptor; anion channel (Rattus norvegicus); experiment: (§3) Displacement of [3H]flunitrazepam from GABA-A benzodiazepine receptor of rat cortical membranes; assay type: cell membranes; parameters: concentration or dose not given beside the values; details: Membrane, concentration not given here
Summary of the method: (§4)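 Rat membranes incubated 60 min at 4 °C with [3H]flunitrazepam, 50 µg membrane protein and graded test drug in 200 µL containing NaCl, 10 mM Hepes/Tris pH 7.4 and 1 mM MgCl2; bound ligand separated by rapid filtration on GF/B; mean affinity, SE ≤10% of mean.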

[15] = molecular target: GABA-A receptor; anion channel; experiment: as §3; assay type: cell membranes, Membrane; summary of the method: as §4
[16] = molecular target: GABA A receptor alpha-3/beta-2/gamma-2 (Homo sapiens) (UniProt P47870+P18507+P34903); experiment: In vitro GABA-mediated chloride current in A293 cells expressing GABA-A benzodiazepine receptor alpha-3-beta-2-gamma-2 subunits at 5 uM; assay type: functional, cell-based; details: HEK293
[17] = Maximum serum concentration was determined for the compound after po dose of 5.03 mg/kg in rats; assay type: ADME, organism-based; parameters: dose 5.03 mg/kg, route oral; details: rat
[18] = Area under the curve was determined for the compound after iv dose of 4.97 mg/kg in rats; assay type: ADME, organism-based; parameters: dose 4.97 mg/kg, route intravenous; details: rat, in vivo
Rattus norvegicus [19] = experiment: Mean number of shocks produced by the compound in rats at a dose of 0 mg/kg was determined by vogel's punished licking assay; assay type: functional; summary of the method: as §1
Rattus norvegicus [20] = experiment: Mean number of shocks produced by the compound in rats at a dose of 0.3 mg/kg was determined by vogel's punished licking assay; assay type: functional; summary of the method: as §1
Rattus norvegicus [21] = experiment: Mean number of shocks produced by CDPZ in rats at a dose of 12 mg/kg was determined by vogel's punished licking assay; assay type: functional; summary of the method: as §1
[22] = Time at which Cmax was reached was determined for the compound after po dose of 5.03 mg/kg in rats; assay type: ADME, organism-based; parameters: dose 5.03 mg/kg, route oral; details: rat, in vivo
Summary of the method: (§5)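 Male Sprague–Dawley rats dosed orally with compound in a solution formulation, n = 3–4 per compound; serum drug concentrations measured over time, lower limit of quantitation 50 ng/mL. Tmax reported as the range of observed values across animals.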

Rattus norvegicus [23] = experiment: Mean number of shocks produced by the compound in rats at a dose of 1 mg/kg was determined by vogel's punished licking assay; assay type: functional; summary of the method: as §1
[24] = Area under curve was determined for the compound after po dose of 5.46 mg/kg in rats; assay type: ADME, organism-based; parameters: dose 5.46 mg/kg, route oral; details: rat, in vivo
[25] = Maximum serum concentration after po dose of 5.46 mg/kg in rats; assay type: ADME, organism-based; parameters: dose 5.46 mg/kg, route oral; details: rat
[26] = molecular target: T2, GABA-A receptor; anion channel (Rattus norvegicus); experiment: Inhibition of [35S]TBPS binding to GABA-A Benzodiazepine receptor of rat brain membranes; assay type: cell membranes; details: Membrane
[27] = Time at which Cmax was reached was determined for the compound after po dose of 5.46 mg/kg in rats; assay type: ADME, organism-based; parameters: dose 5.46 mg/kg, route oral; details: rat, in vivo; summary of the method: as §5
[28] = Half-life after po dose of 5.46 mg/kg in rats; assay type: ADME, organism-based; parameters: dose 5.46 mg/kg, route oral; details: rat, in vivo
[29] = Half-life after iv dose of 4.74 mg/kg in rats; assay type: ADME, organism-based; parameters: dose 4.74 mg/kg, route intravenous; details: rat, in vivo
Rattus norvegicus [30] = experiment: Mean number of shocks in vogel''s punished licking assay in rats by 3 mg/kg Diazepam; assay type: functional; summary of the method: as §1
Rattus norvegicus [31] = experiment: Geller-cook activity was determined using wilcoxon signed rank test on punished schedule at dose 1 mg/kg.; assay type: functional
Summary of the method: (§6)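 Geller–Cook conflict schedule with punished and nonpunished response rates recorded per treatment; 6 animals per dose, controls 12–17; each dose compared to its own control by Wilcoxon signed rank test, p < 0.05.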

Rattus norvegicus [32] = experiment: Geller-cook activity was determined using wilcoxon signed rank test on non punished schedule at dose 1 mg/kg.; assay type: functional; summary of the method: as §6
[33] = molecular target: T1, GABA-A receptor; alpha-1/beta-2/gamma-2 (Homo sapiens); experiment: as §2; assay type: functional, cell-based; details: HEK293; remark: listed apart in the source
Rattus norvegicus [34] = experiment: Geller-cook activity was determined using wilcoxon signed rank test on punished schedule at dose 3 mg/kg.; assay type: functional; summary of the method: as §6
Rattus norvegicus [35] = experiment: Geller-cook activity was determined using wilcoxon signed rank test on non punished schedule at dose 3 mg/kg.; assay type: functional; summary of the method: as §6
Rattus norvegicus [36] = experiment: Area under curve was determined for the compound after iv dose of 4.74 mg/kg in rats; assay type: ADME, organism-based; parameters: dose 4.74 mg/kg, route intravenous; details: in vivo
Rattus norvegicus [37] = experiment: Total plasma clearance was determined for the compound after iv dose of 4.74 mg/kg in rats; assay type: ADME, organism-based; parameters: dose 4.74 mg/kg, route intravenous; details: in vivo
Rattus norvegicus [38] = experiment: Geller-cook activity was determined using wilcoxon signed rank test on punished schedule at dose 0.3 mg/kg.; assay type: functional; summary of the method: as §6
Rattus norvegicus [39] = experiment: Geller-cook activity was determined using wilcoxon signed rank test on non punished schedule at dose 0.3 mg/kg.; assay type: functional; summary of the method: as §6

SMILES | ED50 (Rattus norvegicus [2]) [mg/kg] | Control (Mus musculus [3]) [%] | Mean no. of shocks (Rattus norvegicus [4]) | Acute electroshock activity (Mus musculus [7]) | ED50 (Mus musculus [9]) [mg/kg] | Mean no. of shocks (Rattus norvegicus [10]) | Change in Cl- current [11] | Shift [12] | inhibition [14] [%] | Ki [15] [nM] | Change in Cl- current [16] | Mean no. of shocks (Rattus norvegicus [19]) | Mean no. of shocks (Rattus norvegicus [20]) | Mean no. of shocks (Rattus norvegicus [23]) | further results
C[C@@H]1CN(C(=O)N2Cc3c(C(=O)OC(C)(C)C)ncn3-c3ccc(C(F)(F)F)cc32)C[C@H](C)N1 | 21 | 36 | 6.4 | inactive | > 30 | 7.9 | 0.5 | 0.31 | 52 | 32.4 | 0.1 | 4.9 | 4.6 | 4.9 | half-life [1]: 2.4 h; bioavailability [5]: 84%; half-life [6]: 2.7 h; clearance [8]: 12.2 mL/min/kg; AUC [13]: 6430 ng·h/mL; Cmax [17]: 1160 ng/mL; AUC [18]: 7470 ng·h/mL; Mean no. of shocks (Rattus norvegicus [21]): 23; Tmax [22]: 1 h
CC(C)(C)OC(=O)c1ncn2c1CN(C(=O)N1CCCC1)c1cc(Cl)ccc1-2.CCCC(=O)O | 29.7 | 105 |  | inactive | 14 |  | 0.38 |  |  | 2.56 |  |  |  |  | AUC [24]: 3680 ng·h/mL; Cmax [25]: 330 ng/mL; Shift [26]: 0.53; Tmax [27]: 1 h; half-life [28]: 7.6 h
C[C@@H]1CN(C(=O)N2Cc3c(C(=O)OC(C)(C)C)ncn3-c3ccc(Cl)cc32)C[C@H](C)N1C | 14.8 | 36 | 18 | inactive | 7 | 18 | -0.2 | -0.06 | 86 | 4.48 | 1 | 8.4 | 8 | 7 | half-life [29]: 0.57 h; Mean no. of shocks (Rattus norvegicus [30]): 13; Gellar cook activity (Rattus norvegicus [31]): 53; Gellar cook activity (Rattus norvegicus [32]): 56; Change in Cl- current [33]: 1; Gellar cook activity (Rattus norvegicus [34]): 65; Gellar cook activity (Rattus norvegicus [35]): 36; AUC (Rattus norvegicus [36]): 3570 ng·h/mL; Clp (Rattus norvegicus [37]): 45.2 mL/min/kg; Gellar cook activity (Rattus norvegicus [38]): 22; Gellar cook activity (Rattus norvegicus [39]): 38
